Test results from article PMC6146057 (ACS chemical neuroscience, 2018).

Columns and labels:
[1] = Plasma protein binding by equilibrium dialysis, cyno; assay type: in vitro ADME; details: cynomolgus monkey, pH 7.4
Summary of the method: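 Plasma spiked with test article was dialysed against 25 mM phosphate buffer, pH 7.4, by equilibrium dialysis for 4 h at 37 °C with shaking. Aliquots from each chamber were matrix-matched, extracted with ice-cold acetonitrile, centrifuged and quantified by LC/MS/MS.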

nonhuman primate (NHP) = assay: Nonhuman primate adverse effect assessment; assay type: in vivo
rats = assay: Contextual fear conditioning, risperidone-induced deficit; assay type: in vivo, rat; details: 10 mg/kg VU0486846 coadministered with 3 mg/kg risperidone
[2] = tested on: layer V medial prefrontal cortex fEPSPs; assay: Extracellular field electrophysiology in layer V prelimbic mPFC slices; design: species or system mouse
Summary of the method: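 Coronal prelimbic slices (400 μm) recovered in NMDG-HEPES solution (pH 7.3) for 8–10 min at 32 °C, then were perfused with ACSF at 2 mL/min and 30–32 °C. Layer V fEPSPs were evoked from layers II–III (200 μs, 0.05 Hz) or optically in ChR2-injected mice. Compound alone was bath-applied for 20 min. Alternatively, 10 μM compound was applied for 10 min, then with 3 μM OxoM for 10 min. Slope was measured 46–50 min after washout.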

P-gp = P-gp (Homo sapiens, UniProt P08183); assay: MDCK P-gp efflux and permeability; assay type: in vitro ADME
Chain of P-gp (P08183 whole entry): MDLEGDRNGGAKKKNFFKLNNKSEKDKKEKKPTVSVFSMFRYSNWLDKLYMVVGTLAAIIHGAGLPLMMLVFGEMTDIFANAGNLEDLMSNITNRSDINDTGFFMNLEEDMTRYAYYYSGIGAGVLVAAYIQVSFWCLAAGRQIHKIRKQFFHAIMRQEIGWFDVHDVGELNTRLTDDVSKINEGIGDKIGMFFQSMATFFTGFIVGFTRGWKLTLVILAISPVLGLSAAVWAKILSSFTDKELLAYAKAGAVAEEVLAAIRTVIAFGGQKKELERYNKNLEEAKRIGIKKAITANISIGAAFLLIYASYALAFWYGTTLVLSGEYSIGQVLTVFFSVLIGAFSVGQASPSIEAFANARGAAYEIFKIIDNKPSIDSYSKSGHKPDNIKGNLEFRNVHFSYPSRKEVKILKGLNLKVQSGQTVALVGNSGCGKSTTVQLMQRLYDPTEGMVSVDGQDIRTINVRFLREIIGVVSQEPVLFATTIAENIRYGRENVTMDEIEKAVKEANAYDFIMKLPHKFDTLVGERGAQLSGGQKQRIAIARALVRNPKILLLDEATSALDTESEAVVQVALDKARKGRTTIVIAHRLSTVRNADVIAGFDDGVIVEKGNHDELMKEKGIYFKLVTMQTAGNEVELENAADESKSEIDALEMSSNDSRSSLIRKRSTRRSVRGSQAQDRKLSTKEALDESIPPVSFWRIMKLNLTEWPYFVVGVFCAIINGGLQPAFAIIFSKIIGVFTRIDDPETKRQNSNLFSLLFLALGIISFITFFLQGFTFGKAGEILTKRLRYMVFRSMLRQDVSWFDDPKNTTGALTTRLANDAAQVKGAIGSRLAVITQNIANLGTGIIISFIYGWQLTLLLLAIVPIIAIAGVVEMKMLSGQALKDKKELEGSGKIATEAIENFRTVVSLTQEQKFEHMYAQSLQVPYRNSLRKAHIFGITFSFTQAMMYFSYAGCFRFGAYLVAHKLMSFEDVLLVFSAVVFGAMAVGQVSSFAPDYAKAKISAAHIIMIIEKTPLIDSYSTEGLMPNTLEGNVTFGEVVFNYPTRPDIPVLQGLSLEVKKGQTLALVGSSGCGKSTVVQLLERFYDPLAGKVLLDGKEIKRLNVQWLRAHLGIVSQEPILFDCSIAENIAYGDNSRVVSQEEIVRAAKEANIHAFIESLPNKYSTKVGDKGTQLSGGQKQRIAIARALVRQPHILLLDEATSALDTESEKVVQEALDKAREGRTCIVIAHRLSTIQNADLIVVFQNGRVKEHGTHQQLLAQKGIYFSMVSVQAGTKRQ

M1 = target: T1, M1 (Homo sapiens, UniProt P11229); assay: M1 PAM potency at increasing ACh concentration; assay type: cell-based; details: for EC50: M1 PAM potency
T1 sequence (P11229 1-460): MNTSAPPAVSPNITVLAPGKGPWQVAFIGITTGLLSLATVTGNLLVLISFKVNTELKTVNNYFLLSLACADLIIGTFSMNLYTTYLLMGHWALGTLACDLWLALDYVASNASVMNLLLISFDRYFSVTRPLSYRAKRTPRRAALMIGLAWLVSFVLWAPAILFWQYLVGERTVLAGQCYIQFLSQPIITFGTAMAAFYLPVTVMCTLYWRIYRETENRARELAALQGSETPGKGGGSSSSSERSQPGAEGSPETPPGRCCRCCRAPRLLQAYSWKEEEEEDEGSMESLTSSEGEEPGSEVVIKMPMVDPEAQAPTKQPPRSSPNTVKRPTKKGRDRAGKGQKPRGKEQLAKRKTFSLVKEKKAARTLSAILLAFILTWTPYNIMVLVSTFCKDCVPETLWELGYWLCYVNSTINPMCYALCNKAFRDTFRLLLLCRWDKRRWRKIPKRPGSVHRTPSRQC

[3] = tested on: 68 GPCRs, ion channels, and transporters; assay: Eurofins Lead Profiling panel; assay type: binding; details: @10 μM, 68 targets
mice [4] = assay: High dose phenotypic mouse seizure liability screen; assay type: in vivo; details: 100 mg/kg i.p., up to 3 h
mice [5] = assay: Modified Irwin Toxicology Battery in mice; assay type: in vivo, mouse; details: 100 mg/kg i.p.
[6] = Rat brain homogenate binding; assay type: in vitro ADME
[7] = ACh concentration increased to EC70

- fraction unbound at 4 h [1]: 0.016
- human P-gp substrate (P-gp; MDCK): not a human P-gp substrate
- Papp (P-gp; human, MDCK): 30 ×10⁻⁶ cm/s
- efflux ratio (P-gp; human, MDCK-MDR1): 0.9
- M1 PAM efficacy, % ACh Max (M1; [7]): 90 ± 1 % ACh Max
- EC50 (M1; [7]): 68 ± 11 nM
- EC50 (M1; very low level of ACh (~EC9)): 430 ± 120 nM
- M1 PAM efficacy, % ACh Max (M1; very low level of ACh (~EC9)): 84 ± 2 % ACh Max
- fraction unbound [6]: 0.03
Structure (SMILES): O=C(N[C@H]1CCCC[C@@H]1O)[C@H]1CN(Cc2ccc(-n3cccn3)cc2)c2ccccc2O1 [VU0486846, (2R)-N-[(1S,2S)-2-Hydroxycyclohexyl]-4-[(4-pyrazol-1-ylphenyl)-methyl]-2,3-dihydro-1,4-benzoxazine-2-carboxamide]
- total plasma levels (nonhuman primate (NHP)): ~ 2 μM
- Adverse effects (nonhuman primate (NHP); at achieved plasma levels): without any adverse effects
- Conditioned freezing (rats): restored conditioned freezing to vehicle-treated control levels
- Magnitude of LTD, PAM + CCh vs CCh alone ([2]; 3 μM VU0486846 + 10 μM CCh, electrically evoked, p < 0.05): significant increase in the magnitude of LTD
- Change in fEPSP slope, compound alone (agonist activity in PFC) ([2]; 3 μM bath application 20 min, electrically evoked layer V fEPSPs): no significant change
- Magnitude of LTD, PAM + OxoM vs OxoM alone ([2]; 10 μM VU0486846 + 3 μM OxoM, optically evoked, p < 0.05): significantly enhanced
- inhibition at any target in the panel [3]: ≤ 50%
- Seizure liability (mice [4]): devoid of seizure liability
- free brain levels (mice [5]): 342 nM
- free plasma levels (mice [5]): 2000 nM
- total brain levels (mice [5]): 12.2 µM
- total plasma levels (mice [5]): 18.2 µM
- Cholinergic side effects or adverse effects (mice [5]; 3 h evaluation period): did not produce any cholinergic side effects or pronounced adverse effects
